Measurements as given in ChEMBL document CHEMBL2086380 (J Med Chem, 2012).
≈ marks a conversion by molar mass, not a printed value. Blank lines part the entries; values can stand above or below the compound they belong to. Calls of active or inactive are those of the source. The rule behind the calls is not given here.

Key:
HCT-116 [1] = assay: Antiproliferative activity against human HCT116 cells after 72 hrs by CellTiterGlo assay; conditions: HCT-116, 72 h
A-375 [2] = assay: Antiproliferative activity against human A375 cells after 72 hrs by CellTiterGlo assay; conditions: A-375, 72 h
Cytochrome P450 2C9 = Cytochrome P450 2C9 (Homo sapiens, UniProt P11712); assay: Inhibition of CYP2C9; assay type: ADME
Chain of Cytochrome P450 2C9 (P11712 whole entry): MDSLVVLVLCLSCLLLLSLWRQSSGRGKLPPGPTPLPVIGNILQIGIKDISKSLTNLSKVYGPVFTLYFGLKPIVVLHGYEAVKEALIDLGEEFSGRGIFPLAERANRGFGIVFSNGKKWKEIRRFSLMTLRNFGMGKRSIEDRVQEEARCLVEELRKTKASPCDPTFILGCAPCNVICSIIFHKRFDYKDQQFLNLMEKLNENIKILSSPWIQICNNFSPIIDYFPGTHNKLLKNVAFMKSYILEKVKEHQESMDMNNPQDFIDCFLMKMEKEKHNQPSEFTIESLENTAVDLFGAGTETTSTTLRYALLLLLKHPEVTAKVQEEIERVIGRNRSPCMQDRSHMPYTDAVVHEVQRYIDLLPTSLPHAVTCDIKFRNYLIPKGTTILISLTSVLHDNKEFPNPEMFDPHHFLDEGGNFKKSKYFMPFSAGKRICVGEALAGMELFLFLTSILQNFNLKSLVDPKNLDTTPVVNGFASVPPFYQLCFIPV

Cytochrome P450 2C19 = Cytochrome P450 2C19 (Homo sapiens, UniProt P33261); assay: Inhibition of CYP2C19; assay type: ADME
Chain of Cytochrome P450 2C19 (P33261 whole entry): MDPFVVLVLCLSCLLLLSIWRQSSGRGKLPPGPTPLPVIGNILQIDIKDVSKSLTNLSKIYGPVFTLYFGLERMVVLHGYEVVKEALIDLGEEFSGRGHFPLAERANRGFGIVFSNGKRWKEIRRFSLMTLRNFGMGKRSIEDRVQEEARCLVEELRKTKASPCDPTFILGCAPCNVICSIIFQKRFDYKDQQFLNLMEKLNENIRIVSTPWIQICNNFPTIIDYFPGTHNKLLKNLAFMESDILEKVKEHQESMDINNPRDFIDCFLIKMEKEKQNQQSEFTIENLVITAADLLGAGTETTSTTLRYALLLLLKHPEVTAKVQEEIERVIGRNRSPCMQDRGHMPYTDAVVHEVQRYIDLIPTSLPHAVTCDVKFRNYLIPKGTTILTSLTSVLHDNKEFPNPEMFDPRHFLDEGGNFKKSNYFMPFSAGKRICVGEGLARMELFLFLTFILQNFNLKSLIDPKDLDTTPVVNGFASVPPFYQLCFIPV

A-375 [3] = assay: Ratio of EC50 for human HCT116 cells to EC50 for human A375 cells; assay type: functional
[4] = Plasma protein binding in mouse; assay type: ADME, cell-free; conditions: read-out: PPB (converted)
[5] = Half life in mouse at 1 mg/kg, iv; assay type: ADME, organism-based; design: dose 1 mg/kg, route intravenous; conditions: in vivo
[6] = Volume of distribution at steady state in mouse at 1 mg/kg, iv; assay type: ADME, organism-based; design: dose 1 mg/kg, route intravenous; conditions: in vivo, read-out: Vdss
[7] = (§1) AUC in mouse at 1 mg/kg, iv; assay type: ADME, organism-based, Plasma; design: dose 1 mg/kg, route intravenous; conditions: plasma
[8] = (§2) AUC in mouse at 25 mg/kg, po; assay type: ADME, organism-based, Plasma; design: dose 25 mg/kg, route oral; conditions: plasma
How it was run: (§3)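 Oral PK: rat dosed 5 mg/kg PO as solution; mouse dosed 25 mg/kg PO as suspension. Plasma AUC (μM·h) and bioavailability F (%) determined.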

Mus musculus [9] = assay: Oral bioavailability in mouse at 25 mg/kg; assay type: ADME, organism-based; conditions: in vivo; how it was run: as §3
[10] = biological target: T1, Dual specificity mitogen-activated protein kinase kinase 1 (Homo sapiens, UniProt Q02750); assay: Inhibition of MEK1-mediated ERK1 phosphorylation after 30 mins by HTRF assay
T1 sequence (Q02750 whole entry): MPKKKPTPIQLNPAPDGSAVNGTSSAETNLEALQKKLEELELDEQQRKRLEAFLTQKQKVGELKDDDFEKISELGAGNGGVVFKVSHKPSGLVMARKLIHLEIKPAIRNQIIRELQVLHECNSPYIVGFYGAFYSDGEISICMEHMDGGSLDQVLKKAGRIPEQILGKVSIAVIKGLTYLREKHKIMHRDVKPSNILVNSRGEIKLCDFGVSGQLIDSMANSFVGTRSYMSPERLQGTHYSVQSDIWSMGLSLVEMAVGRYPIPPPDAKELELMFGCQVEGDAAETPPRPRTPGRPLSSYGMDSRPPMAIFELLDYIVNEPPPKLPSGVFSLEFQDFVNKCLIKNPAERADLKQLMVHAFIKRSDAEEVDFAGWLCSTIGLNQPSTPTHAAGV

[11] = Clearance in mouse at 1 mg/kg, iv; assay type: ADME, organism-based; design: dose 1 mg/kg, route intravenous; conditions: in vivo
HCT-116 [12] = assay: Antitumor activity against human HCT116 cells xenografted in nude nu/nu mouse assessed as tumor growth inhibition at 5 mg/kg, po administered QD for 3 weeks relative to vehicle-treated control; assay type: functional
How it was run: (§4)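 HCT116 colorectal xenografts in nude mice; animals randomized, dosed orally once daily for 3 weeks at 5, 25 or 75 mg/kg vs vehicle. Tumor volume and body weight tracked; animals euthanized at tumor volume >2000 mm³ or body weight loss >20%.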

[13] = Ratio of EC50 for human HCT116 cells to IC50 for MEK1-mediated ERK1 phosphorylation; design: species or system HCT-116
[14] = Ratio of EC50 for human A375 cells to IC50 for MEK1-mediated ERK1 phosphorylation; design: species or system A-375
[15] = biological target: T1, Dual specificity mitogen-activated protein kinase kinase 1; assay: Inhibition of MEK1-mediated ERK1 phosphorylation in human A375 cells after 2 hrs by immunofluorescence high content imaging
[16] = biological target: T1, Dual specificity mitogen-activated protein kinase kinase 1; assay: Inhibition of MEK1-mediated ERK1 phosphorylation in human HCT116 cells after 2 hrs by immunofluorescence high content imaging
[17] = Permeability from apical to basal side of MDCK cells; assay type: ADME, cell-based, Canis lupus familiaris; conditions: dog, read-out: permeability
How it was run: (§5)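 MDCK monolayer permeability measured in A→B and B→A directions, expressed as ×10⁻⁶ cm/s; efflux ratio taken as B:A over A:B.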

[18] = Efflux ratio of permeability from basal to apical to apical to basal side of MDCK cells; assay type: ADME, cell-based, Canis lupus familiaris; conditions: dog; how it was run: as §5
[19] = Permeability from basal to apical side of MDCK cells; assay type: ADME, cell-based, Canis lupus familiaris; conditions: dog, read-out: permeability; how it was run: as §5
[20] = Plasma protein binding in rat; assay type: ADME, cell-free; conditions: read-out: PPB (converted)
[21] = Clearance in rat at 1 mg/kg, iv; assay type: ADME, organism-based; design: dose 1 mg/kg, route intravenous; conditions: in vivo
[22] = Half life in rat at 1 mg/kg, iv; assay type: ADME, organism-based; design: dose 1 mg/kg, route intravenous; conditions: in vivo
[23] = Volume of distribution at steady state in rat at 1 mg/kg, iv; assay type: ADME, organism-based; design: dose 1 mg/kg, route intravenous; conditions: in vivo, read-out: Vdss
[24] = AUC in rat at 1 mg/kg, iv; assay type: ADME, organism-based; design: dose 1 mg/kg, route intravenous; conditions: plasma
[25] = AUC in rat at 5 mg/kg, po; assay type: ADME, organism-based; design: dose 5 mg/kg, route oral; conditions: plasma; how it was run: as §3
[26] = Oral bioavailability in rat at 5 mg/kg; assay type: ADME, organism-based; conditions: in vivo; how it was run: as §3
[27] = Half life in mouse at 25 mg/kg, po; assay type: ADME, organism-based; design: dose 25 mg/kg, route oral; conditions: in vivo
Mus musculus [28] = assay: as §1; assay type: ADME, organism-based, Plasma; design: dose 1 mg/kg, route intravenous; conditions: in vivo
Mus musculus [29] = assay: as §2; assay type: ADME, organism-based, Plasma; design: dose 25 mg/kg, route oral; conditions: in vivo; how it was run: as §3
[30] = Solubility of the compound at pH 6.5; assay type: physicochemical; conditions: buffer
How it was run: (§6)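 Solubility measured in aqueous buffer at pH 6.5 and in fasted-state simulated intestinal fluid (FASSIF), expressed in […].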

[31] = Solubility of the compound in fasted state simulated intestinal fluid; assay type: physicochemical; how it was run: as §6
Rattus norvegicus [32] = assay: Drug metabolism in rat assessed as glucuronidation at 5 mg/kg, po; assay type: ADME, organism-based; design: dose 5 mg/kg, route oral; conditions: in vivo
Rattus norvegicus [33] = assay: Drug metabolism in rat assessed as hydroxamate cleavage at 5 mg/kg, po; assay type: ADME, organism-based; design: dose 5 mg/kg, route oral; conditions: in vivo
Mus musculus [34] = assay: Toxicity in nude nu/nu mouse bearing human HCT116 xenograft assessed as body weight loss at 5 mg/kg, po administered QD for 3 weeks relative to vehicle-treated; assay type: organism-based; design: dose 5 mg/kg, route oral; conditions: in vivo, 504 h; how it was run: as §4
HCT-116 [35] = assay: Antitumor activity against human HCT116 cells xenografted in nude nu/nu mouse assessed as tumor growth inhibition at 25 and 75 mg/kg, po administered QD for 3 weeks relative to vehicle-treated; assay type: functional, organism-based; design: dose 75 mg/kg; how it was run: as §4
Mus musculus [36] = assay: Toxicity in nude nu/nu mouse bearing human HCT116 xenograft assessed as body weight loss at 75 mg/kg, po administered QD for 3 weeks relative to vehicle-treated; assay type: organism-based; design: dose 75 mg/kg, route oral; conditions: in vivo, 504 h; how it was run: as §4
Mus musculus [37] = assay: Inhibition of MEK-mediated ERK1/2 Thr185/Tyr187 phosphorylation in human HCT116 cells xenografted in nude nu/nu mouse at 25 mg/kg, po administered as single dose after 8 hrs relative to vehicle-treated control; assay type: functional; conditions: HCT-116, 8 h
Rattus norvegicus [38] = species: Rattus norvegicus; assay: Unbound clearance in rat; assay type: ADME, organism-based; conditions: in vivo
Rattus norvegicus [39] = assay: Unbound AUC in po dosed rat; assay type: ADME, organism-based; conditions: in vivo

EC50 (HCT-116 [1]): 314 nM | EC50 (A-375 [2]): 264 nM
SMILES: O=C(NOC[C@H](O)CO)c1oc2ccncc2c1Nc1ccc(I)cc1F

EC50 (HCT-116 [1]): 44 nM | EC50 (A-375 [2]): 7 nM | inhibition (INH) (Cytochrome P450 2C9): Not Active | inhibition (INH) (Cytochrome P450 2C19): Not Active
SMILES: O=C(NOCCO)c1ccc2cnsc2c1Nc1ccc(I)cc1F

EC50 (HCT-116 [1]): 175 nM | EC50 (A-375 [2]): 23 nM | fraction unbound [4]: 0.016 | half-life [5]: 2.3 h | Vd [6]: 0.71 L/kg | AUC [7]: 4.42 µM·h | AUC [8]: 192 µM·h | F (Mus musculus [9]): 173% | IC50 [10]: 35 nM | clearance [11]: 7.7 mL/min/kg | EC50 [15]: 7.2 nM | EC50 [16]: 4 nM
SMILES: C[C@H](O)CONC(=O)c1oc2c(F)cncc2c1Nc1ccc(I)cc1F
Ratio EC50 (A-375 [3]): 8 | Activity (HCT-116 [12]): Active | Ratio [13]: 5 | Ratio [14]: 0.65

EC50 (HCT-116 [1]): 31 nM | EC50 (A-375 [2]): 12 nM | Papp A→B [17]: 2 ×10⁻⁶ cm/s | IC50 [10]: 15 nM | efflux ratio [18]: 3.5 | Papp B→A [19]: 7.1 ×10⁻⁶ cm/s | EC50 [15]: 3.7 nM | EC50 [16]: 0.4 nM
SMILES: O=C(NOC[C@H](O)CO)c1ccc2[nH]ncc2c1Nc1ccc(I)cc1F
Ratio [13]: 2 | Ratio [14]: 0.8

EC50 (HCT-116 [1]): 193 nM | EC50 (A-375 [2]): 19 nM | fraction unbound [20]: 0.035 | clearance [21]: 54 mL/min/kg | half-life [22]: 0.36 h | Vd [23]: 1.5 L/kg | AUC [24]: 0.75 µM·h | AUC [25]: 1.29 µM·h | bioavailability [26]: 34% | IC50 [10]: 125 nM | EC50 [15]: 6.4 nM | EC50 [16]: 3.4 nM
SMILES: O=C(NOCCO)c1ccc2[nH]ncc2c1Nc1ccc(Br)cc1F
Ratio EC50 (A-375 [3]): 8 | Ratio [13]: 1.5 | Ratio [14]: 0.15

EC50 (HCT-116 [1]): 132 nM | EC50 (A-375 [2]): 4.9 nM | IC50 [10]: 93 nM | EC50 [15]: 2.4 nM | EC50 [16]: 1.3 nM
SMILES: CCONC(=O)c1ccc2[nH]ncc2c1Nc1ccc(I)cc1F

EC50 (HCT-116 [1]): 16 nM | EC50 (A-375 [2]): 2 nM | fraction unbound [20]: 0.039 | clearance [21]: 36 mL/min/kg | half-life [22]: 1.4 h | Vd [23]: 2.4 L/kg | AUC [24]: 1.01 µM·h | AUC [25]: 1.06 µM·h | bioavailability [26]: 21% | fraction unbound [4]: 0.03 | half-life [5]: 0.6 h | half-life [27]: 2.9 h | Vd [6]: 2 L/kg | AUC (Mus musculus [28]): 0.41 µM·h | AUC (Mus musculus [29]): 1.96 µM·h | F (Mus musculus [9]): 94% | solubility [30]: 80 µg/mL (≈ 175 µM) | solubility [31]: 180 µg/mL (≈ 395 µM) | Papp A→B [17]: 9.9 ×10⁻⁶ cm/s | Drug metabolism (Rattus norvegicus [32]): Active | Papp B→A [19]: 13.8 ×10⁻⁶ cm/s | clearance [11]: 88 mL/min/kg | Drug metabolism (Rattus norvegicus [33]): Active | CL free (Rattus norvegicus [38]): 923 mL/min/kg | fAUC (Rattus norvegicus [39]): 0.04 µM·h
SMILES: O=C(NOCCO)c1ccc2[nH]ncc2c1Nc1ccc(I)cc1F
inhibition in vivo at 5 mg/kg (HCT-116 [12]; HCT-116, 504 h, read-out: GI): 94% | Activity (Mus musculus [34]): Non-toxic | growth inhibition (GI) (HCT-116 [35]): Active | Activity (Mus musculus [36]): 10% | inhibition in vivo at 25 mg/kg (Mus musculus [37]): 70%

EC50 (HCT-116 [1]): 127 nM | EC50 (A-375 [2]): 9 nM
SMILES: O=C(NOCC1CC1)c1ccc2[nH]ncc2c1Nc1ccc(I)cc1F

EC50 (HCT-116 [1]): 62 nM | EC50 (A-375 [2]): 10 nM | fraction unbound [20]: 0.008 | clearance [21]: 15 mL/min/kg | half-life [22]: 1.6 h | Vd [23]: 0.97 L/kg | AUC [24]: 2.2 µM·h | AUC [25]: 5.7 µM·h | bioavailability [26]: 51% | IC50 [10]: 20 nM | CL free (Rattus norvegicus [38]): 1875 mL/min/kg | fAUC (Rattus norvegicus [39]): 0.046 µM·h | EC50 [15]: 1.1 nM | EC50 [16]: 0.9 nM
SMILES: O=C(NOC[C@H](O)CO)c1ccc2cnsc2c1Nc1ccc(I)cc1F
Ratio [13]: 2.9 | Ratio [14]: 0.47

IC50 [10]: > 10000 nM
SMILES: O=C(NCCCO)c1ccc2[nH]ncc2c1Nc1ccc(I)cc1F
